Measured values as given in ChEMBL document CHEMBL5653631, “A Potent and Selective ULK1 Inhibitor Suppresses Autophagy and Sensitizes Cancer Cells to Nutrient Stress” (iScience, 2018).
Each block holds one compound with its values, some of them ahead of it.

Key:
[1] = molecular target: T1, Serine/threonine-protein kinase 17A (Homo sapiens) (UniProt Q9UEE5); test: Inhibition of human recombinant DRAK1 at 500 nM in presence of ATP by radiometric assay relative to control
T1 sequence (whole entry): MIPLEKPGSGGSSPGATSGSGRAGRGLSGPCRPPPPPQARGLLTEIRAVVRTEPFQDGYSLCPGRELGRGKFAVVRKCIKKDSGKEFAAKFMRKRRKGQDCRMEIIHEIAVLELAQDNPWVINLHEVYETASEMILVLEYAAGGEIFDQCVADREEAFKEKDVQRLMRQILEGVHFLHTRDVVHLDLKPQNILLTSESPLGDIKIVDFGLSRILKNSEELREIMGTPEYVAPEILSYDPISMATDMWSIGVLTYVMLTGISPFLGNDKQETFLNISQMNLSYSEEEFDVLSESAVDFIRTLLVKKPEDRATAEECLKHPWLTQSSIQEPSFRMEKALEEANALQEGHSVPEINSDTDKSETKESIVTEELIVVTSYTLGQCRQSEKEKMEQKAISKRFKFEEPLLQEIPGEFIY

[2] = molecular target: Serine/threonine-protein kinase Nek6 (Homo sapiens) (UniProt Q9HC98); test: Inhibition of human recombinant NEK6 at 500 nM related to control ULK1
[3] = molecular target: Dual specificity protein kinase CLK1 (Homo sapiens) (UniProt P49759); test: Inhibition of human recombinant CLK1 at 40 nM in presence of ATP by radiometric assay relative to control
[4] = molecular target: T2, Discoidin domain-containing receptor 2 (Homo sapiens) (UniProt Q16832); test: Inhibition of human recombinant DDR2 at 40 nM in presence of ATP by radiometric assay relative to control
T2 sequence (whole entry): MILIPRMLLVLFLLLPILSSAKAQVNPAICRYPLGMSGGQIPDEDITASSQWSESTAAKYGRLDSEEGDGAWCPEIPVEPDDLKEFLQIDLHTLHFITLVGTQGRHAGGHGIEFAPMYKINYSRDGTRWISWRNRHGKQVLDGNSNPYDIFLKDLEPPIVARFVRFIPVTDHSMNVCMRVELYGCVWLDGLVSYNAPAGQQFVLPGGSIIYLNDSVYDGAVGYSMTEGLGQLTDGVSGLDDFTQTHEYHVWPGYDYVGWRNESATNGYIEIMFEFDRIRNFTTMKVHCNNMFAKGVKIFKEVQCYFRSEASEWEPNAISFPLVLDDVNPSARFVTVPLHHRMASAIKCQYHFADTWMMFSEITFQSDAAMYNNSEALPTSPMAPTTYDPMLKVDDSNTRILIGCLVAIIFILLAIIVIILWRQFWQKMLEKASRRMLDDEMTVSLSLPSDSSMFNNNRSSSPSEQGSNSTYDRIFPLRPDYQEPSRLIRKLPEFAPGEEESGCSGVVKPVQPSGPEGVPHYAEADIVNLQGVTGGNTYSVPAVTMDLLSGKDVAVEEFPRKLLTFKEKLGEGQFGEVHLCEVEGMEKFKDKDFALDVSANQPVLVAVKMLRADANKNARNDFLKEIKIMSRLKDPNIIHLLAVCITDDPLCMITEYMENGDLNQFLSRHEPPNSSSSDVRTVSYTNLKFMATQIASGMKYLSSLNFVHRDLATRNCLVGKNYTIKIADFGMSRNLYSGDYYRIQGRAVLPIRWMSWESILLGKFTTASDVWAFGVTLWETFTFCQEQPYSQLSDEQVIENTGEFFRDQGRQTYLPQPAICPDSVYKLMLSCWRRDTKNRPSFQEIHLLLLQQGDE

[5] = molecular target: ALK tyrosine kinase receptor (Homo sapiens) (UniProt Q9UM73); test: Inhibition of human recombinant ALK at 15 nM in presence of ATP by radiometric assay relative to control
How it was run: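 Panel of 327 recombinant human kinases in radiometric activity assays, each screened in duplicate at a single inhibitor concentration; percent activity remaining relative to vehicle control, percent inhibition taken as 100 minus activity remaining.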

[6] = molecular target: T3, Ephrin type-B receptor 3 (Homo sapiens) (UniProt P54753); test: Inhibition of human recombinant EphB3 at 15 nM in presence of ATP by radiometric assay relative to control
T3 sequence (whole entry): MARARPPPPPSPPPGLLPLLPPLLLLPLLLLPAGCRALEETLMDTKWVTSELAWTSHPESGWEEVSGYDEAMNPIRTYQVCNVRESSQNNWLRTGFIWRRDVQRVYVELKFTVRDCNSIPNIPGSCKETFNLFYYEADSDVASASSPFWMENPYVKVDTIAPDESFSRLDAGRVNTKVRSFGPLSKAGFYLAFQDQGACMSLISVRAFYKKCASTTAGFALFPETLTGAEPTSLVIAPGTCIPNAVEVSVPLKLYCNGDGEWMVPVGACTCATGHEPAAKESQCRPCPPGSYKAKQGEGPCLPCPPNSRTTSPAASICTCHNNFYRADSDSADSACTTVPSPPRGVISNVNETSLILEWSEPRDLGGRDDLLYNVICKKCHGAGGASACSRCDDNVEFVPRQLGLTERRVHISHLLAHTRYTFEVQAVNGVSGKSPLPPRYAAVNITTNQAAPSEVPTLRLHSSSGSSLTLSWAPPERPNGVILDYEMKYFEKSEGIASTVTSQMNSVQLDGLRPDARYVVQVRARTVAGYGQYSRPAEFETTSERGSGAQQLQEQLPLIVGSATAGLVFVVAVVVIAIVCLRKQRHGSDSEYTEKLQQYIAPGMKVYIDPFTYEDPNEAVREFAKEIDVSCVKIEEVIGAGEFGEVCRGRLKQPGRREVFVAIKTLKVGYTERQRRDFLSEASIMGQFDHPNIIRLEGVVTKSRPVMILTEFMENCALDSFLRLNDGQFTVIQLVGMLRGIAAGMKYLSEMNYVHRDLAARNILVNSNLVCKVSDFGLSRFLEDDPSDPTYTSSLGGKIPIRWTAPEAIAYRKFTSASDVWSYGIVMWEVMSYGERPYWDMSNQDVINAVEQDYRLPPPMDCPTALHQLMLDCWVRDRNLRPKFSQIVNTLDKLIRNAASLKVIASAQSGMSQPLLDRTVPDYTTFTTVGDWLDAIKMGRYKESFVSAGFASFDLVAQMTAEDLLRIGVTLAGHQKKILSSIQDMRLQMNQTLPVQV

[7] = molecular target: Casein kinase I isoform gamma-3 (Homo sapiens) (UniProt Q9Y6M4); test: Inhibition of human recombinant CK1g3 at 15 nM related to control ULK1
Chain of Casein kinase I isoform gamma-3 (Homo sapiens) (Q9Y6M4 whole entry, looked up, canonical isoform): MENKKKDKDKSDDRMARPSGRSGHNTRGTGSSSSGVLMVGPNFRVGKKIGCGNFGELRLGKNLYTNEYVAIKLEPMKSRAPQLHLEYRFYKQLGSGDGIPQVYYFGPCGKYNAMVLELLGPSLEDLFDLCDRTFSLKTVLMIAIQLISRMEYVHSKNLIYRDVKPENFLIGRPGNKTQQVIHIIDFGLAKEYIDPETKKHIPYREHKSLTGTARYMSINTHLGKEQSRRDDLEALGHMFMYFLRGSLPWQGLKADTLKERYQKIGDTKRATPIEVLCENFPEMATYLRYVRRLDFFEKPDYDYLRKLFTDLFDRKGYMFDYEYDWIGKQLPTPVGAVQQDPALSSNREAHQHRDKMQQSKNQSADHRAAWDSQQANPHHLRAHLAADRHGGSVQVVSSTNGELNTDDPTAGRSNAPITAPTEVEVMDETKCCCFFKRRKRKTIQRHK

Chain of ALK tyrosine kinase receptor (Homo sapiens) (Q9UM73 19-1620 limits assumed): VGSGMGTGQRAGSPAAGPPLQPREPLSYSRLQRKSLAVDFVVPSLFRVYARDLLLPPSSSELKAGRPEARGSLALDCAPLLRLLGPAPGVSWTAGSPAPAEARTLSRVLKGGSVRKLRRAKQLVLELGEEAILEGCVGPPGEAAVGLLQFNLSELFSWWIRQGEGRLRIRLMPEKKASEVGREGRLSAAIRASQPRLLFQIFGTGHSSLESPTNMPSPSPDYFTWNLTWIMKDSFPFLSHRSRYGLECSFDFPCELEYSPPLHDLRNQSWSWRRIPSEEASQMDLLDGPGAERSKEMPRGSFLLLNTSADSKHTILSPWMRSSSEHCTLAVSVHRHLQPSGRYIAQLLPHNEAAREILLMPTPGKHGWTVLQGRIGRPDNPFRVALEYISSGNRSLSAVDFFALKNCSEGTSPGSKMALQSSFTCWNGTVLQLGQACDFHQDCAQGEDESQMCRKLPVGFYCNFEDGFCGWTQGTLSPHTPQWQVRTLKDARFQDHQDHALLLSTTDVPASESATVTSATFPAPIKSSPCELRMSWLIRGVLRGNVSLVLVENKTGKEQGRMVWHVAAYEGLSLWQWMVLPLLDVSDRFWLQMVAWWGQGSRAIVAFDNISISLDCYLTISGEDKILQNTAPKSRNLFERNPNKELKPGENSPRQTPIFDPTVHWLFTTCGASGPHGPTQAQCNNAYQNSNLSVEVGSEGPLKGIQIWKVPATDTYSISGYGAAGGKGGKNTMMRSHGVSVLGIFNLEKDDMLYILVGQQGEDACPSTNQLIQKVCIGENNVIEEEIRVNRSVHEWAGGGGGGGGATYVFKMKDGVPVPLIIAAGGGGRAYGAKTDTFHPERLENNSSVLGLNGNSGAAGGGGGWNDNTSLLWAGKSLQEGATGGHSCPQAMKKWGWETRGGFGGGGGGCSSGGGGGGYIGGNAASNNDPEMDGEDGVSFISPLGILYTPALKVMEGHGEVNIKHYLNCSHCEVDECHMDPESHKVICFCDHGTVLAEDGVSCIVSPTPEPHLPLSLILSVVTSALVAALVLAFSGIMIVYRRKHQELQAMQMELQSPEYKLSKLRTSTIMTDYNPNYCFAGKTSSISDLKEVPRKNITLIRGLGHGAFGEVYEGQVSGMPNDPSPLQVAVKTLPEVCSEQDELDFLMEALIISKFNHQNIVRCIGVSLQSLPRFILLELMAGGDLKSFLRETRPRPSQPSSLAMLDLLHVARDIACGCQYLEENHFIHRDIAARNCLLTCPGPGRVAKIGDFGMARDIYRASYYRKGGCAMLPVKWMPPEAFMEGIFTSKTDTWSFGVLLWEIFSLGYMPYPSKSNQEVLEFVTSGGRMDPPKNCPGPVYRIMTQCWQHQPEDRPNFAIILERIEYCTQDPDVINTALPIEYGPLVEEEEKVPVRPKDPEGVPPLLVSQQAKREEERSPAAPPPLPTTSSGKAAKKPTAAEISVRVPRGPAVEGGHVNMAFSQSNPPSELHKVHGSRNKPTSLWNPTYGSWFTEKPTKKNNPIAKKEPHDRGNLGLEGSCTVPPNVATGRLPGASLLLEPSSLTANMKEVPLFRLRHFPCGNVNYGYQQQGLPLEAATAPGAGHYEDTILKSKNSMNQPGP
Chain of Dual specificity protein kinase CLK1 (Homo sapiens) (P49759 whole entry, looked up, the tested form may be a part): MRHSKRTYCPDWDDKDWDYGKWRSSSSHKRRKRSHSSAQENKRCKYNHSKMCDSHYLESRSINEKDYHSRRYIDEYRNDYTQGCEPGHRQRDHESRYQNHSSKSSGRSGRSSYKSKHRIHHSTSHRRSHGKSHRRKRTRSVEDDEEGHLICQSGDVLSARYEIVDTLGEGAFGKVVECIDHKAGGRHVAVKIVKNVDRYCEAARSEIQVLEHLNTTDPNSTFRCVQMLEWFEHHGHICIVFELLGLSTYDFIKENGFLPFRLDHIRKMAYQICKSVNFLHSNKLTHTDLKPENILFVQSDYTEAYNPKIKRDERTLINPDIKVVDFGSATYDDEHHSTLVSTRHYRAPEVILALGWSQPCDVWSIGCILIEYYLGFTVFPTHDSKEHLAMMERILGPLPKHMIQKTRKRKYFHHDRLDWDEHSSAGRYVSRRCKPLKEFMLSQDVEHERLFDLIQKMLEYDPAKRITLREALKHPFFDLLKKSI
Chain of Serine/threonine-protein kinase Nek6 (Homo sapiens) (Q9HC98 whole entry): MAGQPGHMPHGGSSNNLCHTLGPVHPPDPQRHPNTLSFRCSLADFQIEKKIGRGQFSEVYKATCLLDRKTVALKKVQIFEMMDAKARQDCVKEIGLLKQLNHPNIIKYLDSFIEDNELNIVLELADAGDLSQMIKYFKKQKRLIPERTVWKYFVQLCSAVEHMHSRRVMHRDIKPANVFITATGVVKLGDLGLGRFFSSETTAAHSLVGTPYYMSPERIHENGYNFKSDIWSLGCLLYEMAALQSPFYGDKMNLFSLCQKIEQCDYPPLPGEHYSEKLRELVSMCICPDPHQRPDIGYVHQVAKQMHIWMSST

inhibition [1]: 0% | fold change (FC) [2]: 0
SMILES: CNC(=O)c1ccccc1Oc1nc(Nc2cc(OC)c(OC)c(OC)c2)ncc1Br

inhibition [3]: 34% | inhibition [4]: 0%
SMILES: O=C(N[C@@H](C1CC1)C(F)(F)F)c1cc(-c2cnn3cc(-c4ccc(F)cc4)cnc23)cs1

inhibition [5]: 0% | inhibition [6]: 0% | fold change (FC) [7]: 0.03
SMILES: CC(C)[C@H](NC(=O)c1cc(-c2cnn3cc(-c4ccc(OCCN5CCCCC5)cc4)cnc23)cs1)C(F)(F)F
